Source: ChEMBL document CHEMBL1811802, “Synthesis and significant cytostatic activity of 7-hetaryl-7-deazaadenosines” (J Med Chem, 2011)

Legend:
[1] = Cytotoxicity against human U87MG cells after 3 days by MTT assay; assay type: functional, cell-based, U-87MG ATCC; conditions: U-87 MG, 72 h
A549 = test: Cytostatic activity against human A549 cells after 5 days by SRB assay; assay type: functional; conditions: A549, 120 h
How it was run: (§1)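 Cells seeded per line density, overnight at 37 °C; day-zero plate TCA-fixed. 5-fold serial dilutions added, 5-day incubation; TCA fixation, 0.057% SRB in 1% acetic acid 30 min, dye dissolved in 10 mM Tris pH 10.5, A500. Growth relative to day-zero and untreated; GIC50 from sigmoidal dose–response fit; mean of two independent experiments.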

C6 = test: Cytotoxicity against rat C6 cells after 3 days by MTT assay; assay type: functional, cell-based; conditions: C6, 72 h
HPAC = test: Cytotoxicity against human HPAC cells after 3 days by MTT assay; assay type: functional, cell-based; conditions: 72 h
PC-3 [2] = test: Cytostatic activity against human PC3 cells after 5 days by SRB assay; assay type: functional; conditions: PC-3, 120 h; how it was run: as §1
MDA-MB-231 = test: Cytotoxicity against human MDA-MB-231 cells after 3 days by MTT assay; assay type: functional, cell-based; conditions: MDA-MB-231, 72 h
BJ = test: Cytotoxicity against human BJ cells after 3 days by MTT assay; assay type: cell-based; conditions: 72 h
MCF7 = test: Cytotoxicity against human MCF7 cells after 3 days by MTT assay; assay type: functional, cell-based; conditions: MCF7, 72 h
PC-3 [3] = test: Cytotoxicity against human PC3 cells after 3 days by MTT assay; assay type: functional, cell-based; conditions: PC-3, 72 h
LNCaP = test: Cytotoxicity against human LNCAP cells after 3 days by MTT assay; assay type: functional, cell-based; conditions: 72 h
K562 [4] = test: Cytotoxicity against human paclitaxel resistant K562 cells after 3 days by MTT assay; assay type: functional, cell-based; conditions: K562, 72 h
CCRF-CEM = test: Cytotoxicity against human CCRF-CEM cells after 3 days by XTT assay; assay type: functional, cell-based; conditions: 72 h
How it was run: (§2)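 Suspension-grown cell lines, 3-day compound incubation; viability read by XTT metabolic assay; IC50 averaged from four independent experiments.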

SK-OV-3 = test: Cytotoxicity against human SKOV3 cells after 3 days by MTT assay; assay type: functional, cell-based; conditions: SK-OV-3, 72 h
HL-60 = test: Cytotoxicity against human HL60 cells after 3 days by XTT assay; assay type: functional, cell-based; conditions: HL-60, 72 h; how it was run: as §2
L1210 = test: Cytotoxicity against mouse L1210 cells after 3 days by MTT assay; assay type: functional, cell-based; conditions: L1210, 72 h
[5] = Cytotoxicity against human MES-SA cells after 3 days by MTT assay; assay type: functional, cell-based; conditions: 72 h
[6] = Cytostatic activity against human Hs578 cells after 5 days by SRB assay; assay type: functional; conditions: Hs578, 120 h; how it was run: as §1
BT-549 [7] = test: Cytostatic activity against human BT549 cells after 5 days by SRB assay; assay type: functional; conditions: BT-549, 120 h; how it was run: as §1
SK-N-AS = test: Cytotoxicity against human SK-N-AS cells after 3 days by MTT assay; assay type: functional, cell-based; conditions: 72 h
NCI-H23 = test: Cytostatic activity against human NCI-H23 cells after 5 days by SRB assay; assay type: functional; conditions: NCI-H23, 120 h; how it was run: as §1
[8] = Cytotoxicity against human CEM-DNR-bulk cells after 3 days by MTT assay; assay type: functional, cell-based; conditions: 72 h
[9] = Cytotoxicity against human NCI-H146 cells after 3 days by MTT assay; assay type: functional, cell-based; conditions: NCI-H146, 72 h
HT-29 = test: Cytotoxicity against human HT-29 cells after 3 days by MTT assay; assay type: functional, cell-based; conditions: HT-29, 72 h
HCT-116 [10] = test: Cytostatic activity against human HCT116 cells after 5 days by SRB assay; assay type: functional; conditions: HCT-116, 120 h; how it was run: as §1
K562 [11] = test: Cytotoxicity against human K562 cells after 3 days by MTT assay; assay type: functional, cell-based; conditions: K562, 72 h
Adenosine kinase = Adenosine kinase (Homo sapiens, UniProt P55263); test: Inhibition of human ADK using [3H]-adenosine by scintillation counting
[12] = Cytotoxicity against human HeLaS3 cells after 3 days by XTT assay; assay type: functional, cell-based; conditions: HeLa S3, 72 h; how it was run: as §2
CT26 = test: Cytotoxicity against mouse CT26 cells after 3 days by MTT assay; assay type: functional, cell-based; conditions: CT26, 72 h
MAT-Ly-Lu = test: Cytotoxicity against rat MAT-LyLu cells after 3 days by MTT assay; assay type: functional, cell-based; conditions: 72 h
BV-173 = test: Cytotoxicity against human BV173 cells after 3 days by MTT assay; assay type: functional, cell-based; conditions: BV-173, 72 h
BT-549 [13] = test: Cytotoxicity against human BT549 cells after 3 days by MTT assay; assay type: functional, cell-based; conditions: BT-549, 72 h
MT4 = test: Cytostatic activity against human MT4 cells after 5 days by SRB assay; assay type: functional; conditions: MT4, 120 h
HeLa = test: Cytotoxicity against human HeLa cells after 3 days by MTT assay; assay type: functional, cell-based; conditions: 72 h
HCT-116 [14] = test: Cytotoxicity against human HCT116 cells after 3 days by MTT assay; assay type: functional, cell-based; conditions: HCT-116, 72 h
SK-MEL-2 = test: Cytotoxicity against human SK-MEL-2 cells after 3 days by MTT assay; assay type: functional, cell-based; conditions: SK-MEL-2, 72 h
EL4 = test: Cytotoxicity against mouse EL4 cells after 3 days by MTT assay; assay type: functional, cell-based; conditions: EL4, 72 h
[15] = Cytotoxicity against mouse P388D1 cells after 3 days by MTT assay; assay type: functional, cell-based; conditions: P388D1, 72 h
[16] = Inhibition of RNA polymerase 2 in human HeLaScribe nuclear extracts after 1 hr
How it was run: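 HeLaScribe nuclear extract transcription with CMV(+) template DNA, 3 mM MgCl2, 400 μM CTP/GTP/UTP, 25 μM [33P]ATP. Inhibitor preincubated 5 min at 30 °C, then 1 h at 30 °C. Products run on 6% urea–polyacrylamide gel; full-length transcript quantified; IC50 is 50% product decrease.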

DU-145 = test: Cytostatic activity against human DU145 cells after 5 days by SRB assay; assay type: functional; conditions: DU-145, 120 h; how it was run: as §1

Sequence of Adenosine kinase (P55263 whole entry): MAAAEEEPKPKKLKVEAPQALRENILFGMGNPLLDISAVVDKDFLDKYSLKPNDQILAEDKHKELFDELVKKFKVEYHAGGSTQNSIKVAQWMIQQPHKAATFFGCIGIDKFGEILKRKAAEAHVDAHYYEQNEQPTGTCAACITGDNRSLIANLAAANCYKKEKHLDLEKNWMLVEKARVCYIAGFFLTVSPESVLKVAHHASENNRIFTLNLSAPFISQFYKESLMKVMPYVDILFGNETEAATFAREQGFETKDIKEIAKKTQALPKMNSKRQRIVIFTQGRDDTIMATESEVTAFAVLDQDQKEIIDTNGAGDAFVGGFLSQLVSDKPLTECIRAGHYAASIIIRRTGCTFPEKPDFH

| SMILES | IC50 [1] [µM] | GI50 (A549) [nM] | IC50 (C6) [µM] | IC50 (HPAC) [nM] | GI50 (PC-3 [2]) [nM] | IC50 (MDA-MB-231) [nM] | IC50 (BJ) [µM] | IC50 (MCF7) [µM] | IC50 (PC-3 [3]) [µM] | IC50 (LNCaP) [µM] | IC50 (K562 [4]) [nM] | IC50 (CCRF-CEM) [nM] | IC50 (SK-OV-3) [µM] | IC50 (HL-60) [µM] | IC50 (L1210) [nM] | IC50 [5] [µM] | GI50 [6] [nM] | GI50 (BT-549 [7]) [nM] | IC50 (SK-N-AS) [µM] | GI50 (NCI-H23) [nM] | further results |
| --- | --- | --- | --- | --- | --- | --- | --- | --- | --- | --- | --- | --- | --- | --- | --- | --- | --- | --- | --- | --- | --- |
| Nc1ncnc2c1c(-c1cn[nH]c1)cn2[C@@H]1O[C@H](CO)[C@@H](O)[C@H]1O | > 10 | 192 | 0.538 | 141 | 14 | > 10000 | > 10 | > 10 | > 10 | 9.55 | 92 | 560 | > 10 | > 25 | 258 | 7.74 | 12 | 50 | > 10 | 144 | IC50 [8]: 104 nM; IC50 [9]: > 10 µM; IC50 (HT-29): 136 nM; GI50 (HCT-116 [10]): 970 nM; IC50 (K562 [11]): 9.83 µM; IC50 (Adenosine kinase): 50 nM; IC50 [12]: 220 nM; IC50 (CT26): 396 nM; IC50 (MAT-Ly-Lu): > 10000 nM; IC50 (BV-173): 9.78 µM; IC50 (BT-549 [13]): 108 nM; GI50 (MT4): 110 nM; IC50 (HeLa): 185 nM; IC50 (HCT-116 [14]): > 10000 nM; IC50 (SK-MEL-2): > 10 µM; IC50 (EL4): > 10 µM; IC50 [15]: 93 nM |
| Nc1ncnc2c1c(-c1ccsc1)cn2[C@@H]1O[C@H](COP(=O)(O)OP(=O)(O)OP(=O)(O)O)[C@@H](O)[C@H]1O | – | – | – | – | – | – | – | – | – | – | – | – | – | – | – | – | – | – | – | – | IC50 ([16]; read-out: IC50): 91 µM |
| CC[C@H](C)[C@@H]1NC(=O)CNC(=O)[C@@H]2Cc3c([nH]c4cc(O)ccc34)[S+]([O-])C[C@@H](NC(=O)CNC1=O)C(=O)N[C@@H](CC(N)=O)C(=O)N1C[C@H](O)C[C@H]1C(=O)N[C@@H]([C@@H](C)[C@@H](O)CO)C(=O)N2 (stereo partly drawn) [alpha-Amanitin] | – | – | – | – | – | – | – | – | – | – | – | – | – | – | – | – | – | – | – | – | IC50 [16]: 2.2 ng/mL |
| Nc1ncnc2c1c(-c1ccsc1)cn2[C@@H]1O[C@H](CO)[C@@H](O)[C@H]1O | > 10 | 16 | 8.29 | 110 | 1320 | 82 | > 10 | 7.25 | > 10 | 0.068 | 93 | 110 | > 10 | 6.62 | 199 | 0.076 | 50 | 28 | > 10 | 73 | GI50 (DU-145): 97 nM; IC50 [8]: 110 nM; IC50 [9]: > 10 µM; IC50 (HT-29): 184 nM; GI50 (HCT-116 [10]): 7 nM; IC50 (K562 [11]): 0.067 µM; IC50 (Adenosine kinase): > 5000 nM; IC50 [12]: 60 nM; IC50 (CT26): 225 nM; IC50 (MAT-Ly-Lu): 525 nM; IC50 (BV-173): 0.029 µM; IC50 (BT-549 [13]): 120 nM; GI50 (MT4): 124 nM; IC50 (HeLa): 124 nM; IC50 (HCT-116 [14]): 194 nM; IC50 (SK-MEL-2): > 10 µM; IC50 (EL4): > 10 µM; IC50 [15]: 76 nM |
